Values after ≈ are worked out from the molar mass of the structure shown.
How the values were obtained:
Homo sapiens [1] = organism: Homo sapiens; test: Bronchorelaxant activity in human small airways assessed as remaining contraction at 1 uM relative to LTD4; assay type: functional
In short: (§1)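 Isolated human small airways (inner diameter <2.0 mm) were mounted in a previously described apparatus and contracted with LTD4. The test item was added, usually at 10 μM and also at 1 μM. %RC is the contraction remaining with the test item, expressed against the maximum LTD4-evoked contraction without it.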

Homo sapiens [2] = organism: Homo sapiens; test: Bronchorelaxant activity in human small airways assessed as remaining contraction at 10 uM relative to acetylcholine and histamine combination; assay type: functional
In short: (§2)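 Isolated human small airways (inner diameter <2.0 mm) were contracted with acetylcholine, with histamine, or with a cocktail of LTD4, acetylcholine and histamine. Test item at 10 μM; relaxation of each induced contraction was recorded.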

Homo sapiens [3] = organism: Homo sapiens; test: Bronchorelaxant activity in human small airways assessed as remaining contraction at 10 uM relative to histamine; assay type: functional; in short: as §2
[4] = Aqueous solubility of the compound; assay type: physicochemical
Homo sapiens [5] = organism: Homo sapiens; test: Bronchorelaxant activity in human small airways assessed as remaining contraction at 10 uM relative to acetylcholine; assay type: functional; in short: as §2
[6] = Lipophilicity log D of the compound at pH 7.4; assay type: physicochemical; settings: buffer
Homo sapiens [7] = organism: Homo sapiens; test: Bronchorelaxant activity in human small airways assessed as remaining contraction at 10 uM relative to LTD4; assay type: functional; in short: as §1
Homo sapiens [8] = organism: Homo sapiens; test: Bronchorelaxant activity in human small airways assessed as remaining contraction; assay type: functional; in short: as §1

| Compound | Activity (Homo sapiens [1]) [%] | Activity (Homo sapiens [7]) [%] | other results |
| --- | --- | --- | --- |
| C/C(=C\C(=O)N1CCc2c(Cl)c(O)c(O)c(Cl)c2C1)c1ccc(C(F)(F)F)nc1 | 74 | 7 | Activity (Homo sapiens [2]): 82%; Activity (Homo sapiens [3]): 97%; solubility [4]: 18 µM (≈ 8.05 µg/mL); Activity (Homo sapiens [5]): 93%; logD [6]: 3.5; ED50 (Homo sapiens [8]): 2270 nM |
| Cc1nc(C(F)(F)F)ncc1/C=C/C(=O)N1CCc2c(Cl)c(O)c(O)c(Cl)c2C1 | 88 | 18 |  |
| O=C(CCCc1ccc(C(F)(F)F)nc1)N1CCc2c(Cl)c(O)c(O)c(Cl)c2C1 | 93 | 26 |  |
| O=C(CCCc1ccc([N+](=O)[O-])cn1)N1CCc2c(Cl)c(O)c(O)c(Cl)c2C1 | 74 | 33 |  |
| O=C(/C=C/c1cccnc1)N1CCc2c(Cl)c(O)c(O)c(Cl)c2C1 | 100 | 44 |  |
| O=C(CCCc1ccc(Cl)cn1)N1CCc2c(Cl)c(O)c(O)c(Cl)c2C1 | 85 | 15 |  |
| N#Cc1ccc(CCCC(=O)N2CCc3c(Cl)c(O)c(O)c(Cl)c3C2)nc1 | 86 | 34 |  |
| CS(=O)(=O)c1ccc(CCCC(=O)N2CCc3c(Cl)c(O)c(O)c(Cl)c3C2)nc1 | 99 | 72 |  |
| O=C(/C=C/c1ccc(F)cn1)N1CCc2c(Cl)c(O)c(O)c(Cl)c2C1 |  | 24 |  |
| O=C(/C=C/c1ccc(O)cc1)N1CCc2c(Cl)c(O)c(O)c(Cl)c2C1 |  | 32 |  |
| Cc1nc(C(F)(F)F)ccc1/C=C/C(=O)N1CCc2c(Cl)c(O)c(O)c(Cl)c2C1 | 71 | 9 |  |
| Cc1c(O)c(O)c(C)c2c1CCN(C(=O)/C=C/c1ccc(C(F)(F)F)nc1)C2 |  | 75 |  |
| O=C(CCCc1ccc(Cl)cc1)N1CCc2c(Cl)c(O)c(O)c(Cl)c2C1 | 80 | 16 |  |
| COc1ccc(CCCC(=O)N2CCc3c(Cl)c(O)c(O)c(Cl)c3C2)nc1 | 96 | 31 |  |
| O=C(CCCc1ncc(C(F)(F)F)cc1-c1ccccc1)N1CCc2c(Cl)c(O)c(O)c(Cl)c2C1 | 90 | 38 |  |
| O=C(/C=C/c1ccc(C(F)(F)F)nc1)N1CCc2c(c3c(c4c2CCO4)OCC3)C1 |  | 91 |  |
| O=C(CCCc1ncc(C(F)(F)F)cc1Cl)N1CCc2c(Cl)c(O)c(O)c(Cl)c2C1 | 61 | 5 |  |
| O=C(/C=C/c1ccc(C(F)(F)F)nc1)N1CCc2c(Cl)c(O)c(O)c(Cl)c2C1 | 87 | 6 |  |
| O=C(CCCc1ccc(C(F)(F)F)cn1)N1CCc2c(Cl)c(O)c(O)c(Cl)c2C1 | 72 | 19 |  |
| O=C(CCCc1ccc(F)cn1)N1CCc2c(Cl)c(O)c(O)c(Cl)c2C1 | 89 | 25 |  |
| O=C(/C=C/c1ccccc1)N1CCc2c(Cl)c(O)c(O)c(Cl)c2C1 | 83 | 41 |  |
| O=C(CCc1ccc(C(F)(F)F)nc1)N1CCc2c(F)c(O)c(O)c(F)c2C1 |  | 85 |  |
| Cc1cc(C(F)(F)F)cnc1CCCC(=O)N1CCc2c(Cl)c(O)c(O)c(Cl)c2C1 | 67 | 7 |  |
| O=C(CCCc1ncc(C(F)(F)F)cc1C1CCCCC1)N1CCc2c(Cl)c(O)c(O)c(Cl)c2C1 |  | 77 |  |
| O=C(CCc1ccc(C(F)(F)F)nc1)N1CCc2c(Cl)c(O)c(O)c(Cl)c2C1 |  | 29 |  |

Reference: ChEMBL document CHEMBL1221309, “Synthesis of novel tetrahydroisoquinoline bronchodilators” (Bioorg Med Chem Lett, 2010)
